The results in this text go back to ChEMBL document CHEMBL3994624, “Antimalarial Pyrido[1,2-a]benzimidazoles: Lead Optimization, Parasite Life Cycle Stage Profile, Mechanistic Evaluation, Killing Kinetics, and in Vivo Oral Efficacy in a Mouse Model” (J Med Chem, 2017).

Common to all, as to assay type: functional
The test system of experiment [1] is Plasmodium berghei. Put plainly: Antimalarial activity against GFP-fused Plasmodium berghei ANKA infected in mouse assessed as reduction in parasitemia at 6 mg/kg, po administered once daily for 4 days by flow cytometry relative to control. Set-up: scale not given: the % may be the effect or the level left. (Flow cytometry measures light scatter and fluorescence of single cells or particles in a stream.)

Experiment [2] has as its system Plasmodium berghei. Put plainly: Antimalarial activity against GFP-fused Plasmodium berghei ANKA infected in mouse assessed as mouse mean survival days at 25 mg/kg, po administered once daily for 4 days.
Experiment [3] has as its system Plasmodium berghei. Put plainly: Antimalarial activity against GFP-fused Plasmodium berghei ANKA infected in mouse assessed as mouse mean survival days at 6 mg/kg, po administered once daily for 4 days.
The test system of experiment [4] is Plasmodium berghei. In words: Antimalarial activity against GFP-fused Plasmodium berghei ANKA infected in mouse assessed as reduction in parasitemia at 12.5 mg/kg, po administered once daily for 4 days by flow cytometry relative to control. Set-up: scale not given: the % may be the effect or the level left.
For experiment [5], the system named is Plasmodium berghei. In words: Antimalarial activity against GFP-fused Plasmodium berghei ANKA infected in mouse assessed as mouse mean survival days at 12.5 mg/kg, po administered once daily for 4 days.
The test system of experiment [6] is Plasmodium berghei. In words: Antimalarial activity against GFP-fused Plasmodium berghei ANKA infected in mouse assessed as mouse mean survival days at 50 mg/kg, po administered once daily for 4 days. A digest of the protocol:
(§1)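 P. berghei-infected mice (n=3 per dose) dosed orally once daily on 4 consecutive days at 4, 24, 48 and 72 h after infection; compound in 90/10 Tween80/ethanol (v/v) diluted 10-fold with water. Read-outs were % parasitemia reduction, mean survival time in days and cure; mice with <40% parasitemia reduction euthanized on day 4.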

Experiment [7] deals with Plasmodium berghei. Put plainly: Antimalarial activity against GFP-fused Plasmodium berghei ANKA infected in mouse assessed as reduction in parasitemia at 25 mg/kg, po administered once daily for 4 days by flow cytometry relative to control. Set-up: scale not given: the % may be the effect or the level left.
Experiment [8] has as its system Plasmodium berghei. In words: Antimalarial activity against GFP-fused Plasmodium berghei ANKA infected in mouse assessed as reduction in parasitemia at 50 mg/kg, po administered once daily for 4 days by flow cytometry relative to control. Set-up: scale not given: the % may be the effect or the level left. The procedure, abridged:
(§2)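 P. berghei-infected mice, 3 per group. Compound formulated in 90/10 Tween80/ethanol (v/v), diluted 10-fold with water, given orally once daily at 4, 24, 48 and 72 h post-infection. Outcomes: % parasitemia reduction versus untreated control, mean survival days, and cured/infected. Mice with <40% reduction euthanized on day 4.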

Experiment [9] concerns Plasmodium berghei. Put plainly: Antimalarial activity against GFP-fused Plasmodium berghei ANKA infected in mouse assessed as reduction in parasitemia at 3 mg/kg, po administered once daily for 4 days by flow cytometry relative to control. Further details: scale not given: the % may be the effect or the level left. The procedure, abridged: as §2
Experiment [10] has as its system Plasmodium berghei. Put plainly: Antimalarial activity against GFP-fused Plasmodium berghei ANKA infected in mouse assessed as mouse mean survival days at 3 mg/kg, po administered once daily for 4 days. The procedure, abridged:
as §1

Some results are limits rather than exact numbers.

For `CCNCCNc1cc(-c2ccc(C(F)(F)F)cc2)c(C#N)c2nc3ccccc3n12.Cl`, the Activity was 38% in the experiment on Plasmodium berghei [1]; 81% with Plasmodium berghei [4]; 96% with Plasmodium berghei [7]; 96% in the experiment on Plasmodium berghei [8]; less than 40% in the experiment with Plasmodium berghei [9]. The MSD in the experiment on Plasmodium berghei [2] came to 14 days; in the experiment with Plasmodium berghei [3], 7 days; in the experiment on Plasmodium berghei [5] it was 14 days; in the experiment with Plasmodium berghei [6] it was 14 days; in the experiment on Plasmodium berghei [10], 4 days.
